Measured values gathered from unrelated publications.
Target: Insulin receptor (INSR, Homo sapiens, UniProt P06213)

Structure (SMILES)	observed	action	method	concentration	measurement	value
O=C(Nc1cccnn1)N1CCN([C@@H]2CCOc3cc(C(F)(F)F)ccc32)CC1	enzyme activity	inhibitor	–	20 µM	inhibition	14%
C[C@H](C(=O)N[C@H]1COc2ccccc2[C@@H]1S(C)(=O)=O)c1ccc(F)cc1	enzyme activity	inhibitor	–	10 µM	inhibition	-14%
Cn1cc(-c2cccc(N3CCc4c(sc5c4CC(C)(C)C5)C3=O)c2CO)cc(Nc2ccncn2)c1=O	enzyme activity	inhibitor	–	1 µM	inhibition	6%
C#Cc1n[nH]c2c(-c3cn([C@@H](C)c4ccccc4)c(=O)[nH]c3=O)cc(F)cc12	enzyme activity	inhibitor	–	0.1 µM	inhibition	7.7%
Cc1ncc(C)n2nc(/C=C/c3nc(N4CCCC4)cc(N4CCOCC4)n3)nc12	enzyme activity	inhibitor	–	10 µM	inhibition	37%
C#Cc1n[nH]c2c(-c3cn([C@@H](C)c4ccccn4)c(=O)[nH]c3=O)cc(F)cc12	enzyme activity	inhibitor	–	0.1 µM	inhibition	9%
Cc1nn(C)cc1-c1nc2c(N3CCN(Cc4ccc(Cl)cc4)CC3)c(Cl)cnc2[nH]1	binding	–	competition with immobilised ligand	1 µM	remaining binding	100%
Cn1cncc1[C@@](O)(COc1ccc(C#N)cc1-c1ccc(OC(F)(F)F)cc1)c1ccc(C#N)cc1	cell-free assay	–	competition with immobilised ligand	1 µM	remaining binding	84%
Nc1ncc(-c2nc(N3CCOCC3)nc(N3CCOCC3)n2)c(C(F)F)n1	cell-free assay	–	competition with immobilised ligand	10 µM	remaining binding	50%
N#CC1(c2ccccn2)CCN(Cc2cc(C(=O)O)c(=O)n3ccccc23)CC1	cell-free assay	–	competition with immobilised ligand	1 µM	remaining binding	74%
CC(C)(C)c1cc(C=C(C#N)C#N)cc(Br)c1O	enzyme activity	inhibitor	–	0.5 µM	remaining activity	105%
COc1ncccc1-c1cnn2ccc(N3CCN(C(=O)OC(C)C)CC3)nc12	binding	–	competition with immobilised ligand	1 µM	remaining binding	95%
Cn1cc(-c2cc(F)cc(N3CCn4c(cc5c4CCCC5)C3=O)c2CO)cc(Nc2ccc(N3CCN(C4COC4)CC3)cn2)c1=O	enzyme activity	inhibitor	–	0.1 µM	inhibition	8%
c1ccc(C(NCCNC(c2ccccc2)c2ccccc2)c2ccccc2)cc1	enzyme activity	inhibitor	–	10 µM	inhibition	-6%
O=c1[nH]c2ccccc2n1C1CCN(Cc2ccc(-c3[nH]c4cc5ncnc5cc4nc3-c3ccccc3)cc2)CC1	cell-free assay	–	–	0.5 µM	remaining signal	102%
